Assay results: ChEMBL document CHEMBL1153393, “Discovery of N-(4-methoxyphenyl)-N,2-dimethylquinazolin-4-amine, a potent apoptosis inducer and efficacious anticancer agent with high blood brain barrier penetration” (J Med Chem, 2009)
Values belong to the compound of their own block, whether it stands above or below them. Calls of active or inactive are those of the source. The rule behind the calls is not given here.

What was measured:
HCT-116 [1] = assay: Induction of apoptosis in human HCT116 cells assessed as caspase activation after 24 hrs by HTS assay; assay type: functional, cell-based; settings: HCT-116, 24 h
Procedure, shortened: (§1)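 Cell-based caspase HTS assay. Cells plated with various concentrations and incubated 24 h at 37 °C, then given fluorogenic caspase substrate N-(Ac-DEVD)-N'-ethoxycarbonyl-R110. EC50 reported as mean ± SEM of three or more experiments.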

SNU-398 [2] = assay: Induction of apoptosis in human SNU398 cells assessed as caspase activation after 24 hrs by HTS assay; assay type: functional, cell-based; settings: SNU-398, 24 h; procedure, shortened: as §1
T47D [3] = assay: Induction of apoptosis in human T47D cells assessed as caspase activation after 24 hrs by HTS assay; assay type: functional, cell-based; procedure, shortened: as §1
[4] = Ratio of AUC (0 to infinity) in C57BL/6 mouse brain to AUC (0 to infinity) in C57BL/6 mouse plasma at 2.5 mg/kg, iv; assay type: ADME, organism-based; parameters: dose 2.5 mg/kg, route intravenous; settings: read-out: Ratio AUC
Procedure, shortened: (§2)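 Mice given a single iv dose of 2.5 mg/kg. Plasma from blood samples and homogenized whole brain collected over time and analyzed by LC-MS/MS. Brain/plasma ratio is taken from the AUCs of the concentration-time curves.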

Plasma = assay: AUC (0 to infinity) in C57BL/6 mouse plasma at 2.5 mg/kg, iv; assay type: ADME, organism-based; parameters: time infinity, dose 2.5 mg/kg, route intravenous; settings: in vivo; procedure, shortened: as §2
HCT-116 [5] = assay: Growth inhibition of human HCT116 cells after 48 hrs by celltiter assay; assay type: functional; settings: HCT-116, 48 h
Procedure, shortened: (§3)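 Cells ATCC-sourced, in 96-well format, exposed to serial concentrations for 48 h. Survival quantitated by CellTiter-Glo luminescence. GI50 reported as mean ± SEM of three or more experiments.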

T47D [6] = assay: Induction of apoptosis in human T47D cells assessed as subdiploid DNA content at 5 nM after 48 hrs by using propidium iodide staining by flow cytometry
T47D [7] = assay: Induction of apoptosis in human T47D cells assessed as sub-diploid DNA content at 5 nM after 48 hrs by using propidium iodide staining by flow cytometry; assay type: functional
Procedure, shortened: (§4)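 T47D cells treated with 5 nM for 24 or 48 h, then stained with propidium iodide. DNA content analysed by flow cytometry, with cells scored in G1, G2/M and subdiploid (sub-G1) populations against untreated control.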

MX1 [8] = assay: Antitumor activity against human MX1 cells xenografted in Crl:Nu/Nu-nuBR mouse assessed as tumor growth inhibition at 10 mg/kg, iv administered once weekly for 3 weeks; assay type: functional, organism-based; parameters: dose 10 mg/kg
T47D [9] = assay: Induction of apoptosis in human T47D cells assessed as G2/M DNA content at 5 nM after 24 hrs by using propidium iodide staining by flow cytometry; assay type: functional; procedure, shortened: as §4
Jurkat [10] = assay: Induction of apoptosis in human Jurkat cells assessed as sub-diploid DNA content at 10 nM after 18 hrs by flow cytometry in presence of caspase inhibitor MX-1013; assay type: functional
SNU-398 [11] = assay: Growth inhibition of human SNU398 cells after 48 hrs by celltiter assay; assay type: functional; settings: SNU-398, 48 h; procedure, shortened: as §3
T47D [12] = assay: Induction of apoptosis in human T47D cells assessed as G1 phase DNA content at 5 nM after 48 hrs by using propidium iodide staining by flow cytometry; assay type: functional; procedure, shortened: as §4
T47D [13] = assay: Induction of apoptosis in human T47D cells assessed as G1 phase DNA content at 5 nM after 24 hrs by using propidium iodide staining by flow cytometry; assay type: functional; procedure, shortened: as §4
Brain = assay: AUC (0 to infinity) in C57BL/6 mouse brain at 2.5 mg/kg, iv; assay type: ADME, organism-based; parameters: time infinity, dose 2.5 mg/kg, route intravenous; settings: in vivo; procedure, shortened: as §2
T47D [14] = assay: Induction of apoptosis in human T47D cells assessed as sub-diploid DNA content at 5 nM after 24 hrs by using propidium iodide staining by flow cytometry; assay type: functional; procedure, shortened: as §4
MX1 [15] = assay: Antitumor activity against human MX1 cells xenografted in Crl:Nu/Nu-nuBR mouse assessed as tumor growth inhibition at 7.5 mg/kg, iv administered once weekly for 3 weeks; assay type: functional, organism-based; parameters: dose 7.5 mg/kg
T47D [16] = assay: Induction of apoptosis in human T47D cells assessed as S phase DNA content at 5 nM after 48 hrs by using propidium iodide staining by flow cytometry; assay type: functional; procedure, shortened: as §4
T47D [17] = assay: Induction of apoptosis in human T47D cells assessed as S phase DNA content at 5 nM after 24 hrs by using propidium iodide staining by flow cytometry; assay type: functional; procedure, shortened: as §4
Jurkat [18] = assay: Induction of apoptosis in human Jurkat cells assessed as sub-diploid DNA content at 10 nM after 18 hrs by flow cytometry; assay type: functional
MX1 [19] = assay: Antitumor activity against human MX1 cells xenografted in Crl:Nu/Nu-nuBR mouse assessed as tumor growth inhibition at 5 mg/kg, iv administered once weekly for 3 weeks; assay type: functional, organism-based; parameters: dose 5 mg/kg
T47D [20] = assay: Growth inhibition of human T47D cells after 48 hrs by celltiter assay; assay type: functional; procedure, shortened: as §3
[21] = Drug level in rhesus monkey cerebrospinal fluid; assay type: ADME, tissue-based, Macaca mulatta; settings: in vivo
[22] = Drug level in rhesus monkey cerebrospinal fluid at 7.5 mg/kg, iv after 24 hrs; assay type: ADME, organism-based, Macaca mulatta; parameters: dose 7.5 mg/kg, route intravenous; settings: in vivo

SMILES: COc1ccc(N(C)c2nc(C)nc3ccccc23)cc1F
EC50 (HCT-116 [1]): 2 nM
EC50 (SNU-398 [2]): 2 nM
EC50 (T47D [3]): 2 nM

SMILES: COc1ccc(N(C)c2nc(N(C)C(C)=O)nc3ccccc23)cc1
EC50 (HCT-116 [1]): 9 nM
EC50 (SNU-398 [2]): 10 nM
EC50 (T47D [3]): 9 nM

SMILES: Cc1nc(N(C)c2ccc(N=[N+]=[N-])cc2)c2ccccc2n1
EC50 (HCT-116 [1]): 12 nM
EC50 (SNU-398 [2]): 11 nM
EC50 (T47D [3]): 11 nM

SMILES: CNc1nc(N(C)c2ccc(OC)cc2)c2ccccc2n1
EC50 (HCT-116 [1]): 9 nM
EC50 (SNU-398 [2]): 5 nM
EC50 (T47D [3]): 8 nM

SMILES: COc1cnc(N(C)c2nc(C)nc3ccccc23)cn1
EC50 (HCT-116 [1]): 75 nM
EC50 (SNU-398 [2]): 49 nM
Kp [4]: 1.9
EC50 (T47D [3]): 53 nM

SMILES: COc1ccc(N(C)c2nc(N(C)C)nc3ccccc23)cc1
EC50 (HCT-116 [1]): 43 nM
EC50 (SNU-398 [2]): 33 nM
Kp [4]: 4
EC50 (T47D [3]): 15 nM

SMILES: COc1ccc(N(C)c2nc(CN(C)C)nc3ccccc23)cc1
EC50 (HCT-116 [1]): 2600 nM
EC50 (SNU-398 [2]): 2000 nM
EC50 (T47D [3]): 1800 nM

SMILES: COc1ccc(N(C)c2nc(C)nc3ccccc23)cn1
Kp [4]: 5.8

SMILES: Cc1nc(N(C)c2ccc(OC(F)F)cc2)c2ccccc2n1
EC50 (HCT-116 [1]): 11 nM
EC50 (T47D [3]): 9 nM

SMILES: COc1ccc(N(C)c2nc(NC/C=C(\C)CCC=C(C)C)nc3ccccc23)cc1
EC50 (HCT-116 [1]): 460 nM
EC50 (SNU-398 [2]): 270 nM
EC50 (T47D [3]): 290 nM

SMILES: COc1ccc(N(C)c2nc(C)nc3ccccc23)cc1OC
EC50 (HCT-116 [1]): 14 nM
EC50 (SNU-398 [2]): 13 nM
EC50 (T47D [3]): 10 nM

SMILES: COc1ccc(N(C)c2nc(C)nc3ccccc23)c(F)c1
EC50 (HCT-116 [1]): 4 nM
EC50 (SNU-398 [2]): 4 nM
EC50 (T47D [3]): 4 nM

SMILES: COc1ccc(N(C)c2nc(CF)nc3ccccc23)cc1
EC50 (HCT-116 [1]): 2 nM
EC50 (SNU-398 [2]): 1 nM
EC50 (T47D [3]): 2 nM

Now from value to compound, other results behind:

EC50 (HCT-116 [1]): 2 nM
EC50 (SNU-398 [2]): 2 nM
EC50 (T47D [3]): 2 nM
SMILES: COc1ccc(N(C)c2nc(Cl)nc3ccccc23)cc1

EC50 (HCT-116 [1]): 3 nM
EC50 (T47D [3]): 3 nM
SMILES: CSc1ccc(N(C)c2nc(C)nc3ccccc23)cc1

EC50 (HCT-116 [1]): 33 nM
EC50 (SNU-398 [2]): 20 nM
EC50 (T47D [3]): 15 nM
SMILES: Cc1nc(N(C)c2ccc(N(C)C)nc2)c2ccccc2n1

AUC (Plasma): 686 ng/mL
GI50 (HCT-116 [5]): 6 nM
GI50 (SNU-398 [11]): 3 nM
AUC (Brain): 11459 ng/mL
EC50 (HCT-116 [1]): 3 nM
EC50 (SNU-398 [2]): 2 nM
Kp [4]: 16
GI50 (T47D [20]): 6 nM
SMILES: COc1ccc(N(C)c2nc(C)nc3ccccc23)cc1 [VERUBULIN]
Activity (T47D [6]): 34%
Activity (T47D [7]): 34%
Activity (MX1 [8]): Active
Activity (T47D [9]): 58%
Activity (Jurkat [10]): 11%
Activity (T47D [12]): 14%
Activity (T47D [13]): 15%
Activity (T47D [14]): 15%
Activity (MX1 [15]): Active
Activity (T47D [16]): 16%
Activity (T47D [17]): 10%
Activity (Jurkat [18]): 68%
Activity (MX1 [19]): Active

EC50 (HCT-116 [1]): 1300 nM
EC50 (SNU-398 [2]): 620 nM
EC50 (T47D [3]): 740 nM
SMILES: Cc1nc(N(C)c2ccc([N+](=O)[O-])cc2)c2ccccc2n1

EC50 (HCT-116 [1]): 4 nM
EC50 (SNU-398 [2]): 2 nM
EC50 (T47D [3]): 2 nM
SMILES: COc1ccc(N(C)c2nc(CO)nc3ccccc23)cc1

Drug uptake [21]: 5%
SMILES: Cc1ccc(NC(=O)c2ccc(CN3CCN(C)CC3)cc2)cc1Nc1nccc(-c2cccnc2)n1 [IMATINIB]

EC50 (HCT-116 [1]): 44 nM
EC50 (SNU-398 [2]): 18 nM
EC50 (T47D [3]): 16 nM
SMILES: COc1ccc(N(C)c2nc(C)nc3ccccc23)nc1

EC50 (HCT-116 [1]): 4 nM
EC50 (SNU-398 [2]): 4 nM
EC50 (T47D [3]): 4 nM
SMILES: CCOc1ccc(N(C)c2nc(C)nc3ccccc23)cc1

EC50 (HCT-116 [1]): 250 nM
EC50 (SNU-398 [2]): 170 nM
Kp [4]: 0.9
EC50 (T47D [3]): 180 nM
SMILES: Cc1nc(N(C)c2ccc(N)cc2)c2ccccc2n1

EC50 (HCT-116 [1]): 130 nM
EC50 (T47D [3]): 86 nM
SMILES: Cc1nc(N(C)c2ccc(O)cc2)c2ccccc2n1

Drug uptake [22]: 1.1%
SMILES: COc1ccc(S(=O)(=O)Nc2cccnc2Nc2ccc(O)cc2)cc1 [ABT-751]

EC50 (HCT-116 [1]): 36 nM
EC50 (SNU-398 [2]): 20 nM
EC50 (T47D [3]): 23 nM
SMILES: COc1ccc(N(C)c2nc(NN)nc3ccccc23)cc1

EC50 (HCT-116 [1]): 19 nM
EC50 (T47D [3]): 16 nM
SMILES: Cc1nc(N(C)c2ccc(N(C)C)cc2)c2ccccc2n1

EC50 (HCT-116 [1]): 26 nM
EC50 (T47D [3]): 31 nM
SMILES: CCc1ccc(N(C)c2nc(C)nc3ccccc23)cc1

EC50 (HCT-116 [1]): 630 nM
EC50 (SNU-398 [2]): 390 nM
EC50 (T47D [3]): 420 nM
SMILES: Cc1nc(N(C)c2ccc(F)cc2)c2ccccc2n1

EC50 (HCT-116 [1]): 83 nM
EC50 (SNU-398 [2]): 66 nM
Kp [4]: 0.74
EC50 (T47D [3]): 59 nM
SMILES: CC(=O)Nc1ccc(N(C)c2nc(C)nc3ccccc23)cc1

EC50 (HCT-116 [1]): 48 nM
EC50 (T47D [3]): 48 nM
SMILES: COc1ccc(N(C)c2nc(CCl)nc3ccccc23)cc1
